Source: ChEMBL document CHEMBL1155138, “Identification and characterization of a new metallo-beta-lactamase, IND-5, from a clinical isolate of Chryseobacterium indologenes” (Antimicrob Agents Chemother, 2007)
Activity calls are given as the source filed them. No cut-off for these calls is given here.

Columns and labels:
[1] = test system: Chryseobacterium indologenes; assay: Activity of Chryseobacterium indologenes metallo-beta-lactamase IND-5 expressed in Escherichia coli BL21(DE3) assessed as substrate hydrolysis
In short: (§1)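 Purified IND-5 came from E. coli BL21(DE3)/pET-IND-5, induced with 1 mM IPTG for 2 h at 20°C. It was purified by Mono Q then Mono P chromatography in buffers with 50 μM ZnSO4. Substrate hydrolysis was measured under initial-rate conditions in 30 mM sodium cacodylate pH 6.5 plus 50 μM ZnSO4. Km and kcat came from Hanes linearization and are means of three measurements.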

Escherichia coli [2] = assay: Antimicrobial activity against Escherichia coli HB101 harboring pBC-SK plasmid assessed as drug level at which microbial resistance was observed by agar dilution method; type: functional
Escherichia coli [3] = assay: Antimicrobial activity against Escherichia coli HB101 harboring pBC-IND-5 plasmid containing metallo-beta-lactamase IND5 assessed as drug level at which microbial resistance was observed by agar dilution method; type: functional
[4] = test system: Chryseobacterium indologenes; assay: Antimicrobial activity against Chryseobacterium indologenes NF16 isolate assessed as drug level at which microbial resistance was observed by agar dilution method; type: functional
In short: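 Agar dilution per CLSI guidelines, inoculum 5 × 10^5 CFU per spot; E. coli ATCC 25922 run as quality-control strain.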

[5] = test system: Chryseobacterium indologenes; assay: Ratio of Kcat to Km of Chryseobacterium indologenes metallo-beta-lactamase IND-5 expressed in Escherichia coli BL21(DE3) assessed as substrate hydrolysis; in short: as §1
[6] = test system: Chryseobacterium indologenes; assay: Ratio of Kcat to Km of Chryseobacterium indologenes metallo-beta-lactamase IND-5 expressed in Escherichia coli BL21(DE3) assessed as substrate hydrolysis relative to control; set-up: scale not given: the % may be the effect or the level left
[7] = Inhibition of Chryseobacterium indologenes metallo-beta-lactamase IND-5 expressed in Escherichia coli BL21(DE3) using nitrocefin reporter substrate
In short: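 Purified IND-5 at 0.1 μM was incubated for 15 min at 30°C with increasing concentrations of zinc chelator.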

Structure (SMILES)	Activity [1]	Activity (Escherichia coli [2]) [µg/mL]	Activity (Escherichia coli [3]) [µg/mL]	Activity [4] [µg/mL]	Km [1] [µM]	kcat [1] [s⁻¹]	kcat/Km [5] [M⁻¹ s⁻¹]	Activity [6] [%]	Ki [7] [µM]
CO/N=C(\C(=O)N[C@@H]1C(=O)N2C(C(=O)[O-])=C(C[N+]3(C)CCCC3)CS[C@H]12)c1csc(N)n1	inactive	< 0.125	0.5	0.5					
CC1(C)S[C@@H]2[C@H](NC(=O)C(C(=O)O)c3ccccc3)C(=O)N2[C@H]1C(=O)O (stereo partly specified)					320	17	53000	6.3	
CC1(C)S[C@@H]2[C@H](NC(=O)Cc3ccccc3)C(=O)N2[C@H]1C(=O)O					13	10.9	840000	100	
CC1(C)S[C@@H]2[C@H](NC(=O)[C@H](N)c3ccccc3)C(=O)N2[C@H]1C(=O)O					150	10.3	69000	8.2	
CC1(C)[C@H](C(=O)O)N2C(=O)C[C@H]2S1(=O)=O					1300	3.3	2500	0.3	
CO[C@@]1(NC(=O)C(C(=O)O)c2ccc(O)cc2)C(=O)N2C(C(=O)O)=C(CSc3nnnn3C)CO[C@@H]21 (stereo partly specified)	inactive								
C[C@]1(Cn2ccnn2)[C@H](C(=O)O)N2C(=O)C[C@H]2S1(=O)=O	inactive								
O=C(Cc1cccs1)N[C@@H]1C(=O)N2C(C(=O)O)=C(/C=C/c3ccc([N+](=O)[O-])cc3[N+](=O)[O-])CS[C@H]12					8	4.4	550000	65	
CC1(C)S[C@@H]2[C@H](NC(=O)[C@H](N)c3ccc(O)cc3)C(=O)N2[C@H]1C(=O)O [AMOXICILLIN]		2	>64	>64					
C[C@H]1[C@H](NC(=O)/C(=N\OC(C)(C)C(=O)O)c2csc(N)n2)C(=O)N1S(=O)(=O)O [AZTREONAM]	inactive			32					
Cc1nnc(SCC2=C(C(=O)O)N3C(=O)[C@@H](NC(=O)Cn4cnnn4)[C@H]3SC2)s1 [CEFAZOLIN]		1	64	64	25	0.46	18000	2.1	
CO/N=C(\C(=O)N[C@@H]1C(=O)N2C(C(=O)O)=C(COC(C)=O)CS[C@H]12)c1csc(N)n1 [CEFOTAXIME]			16	32	49	1.53	31000	3.7	
CC(C)(O/N=C(\C(=O)N[C@@H]1C(=O)N2C(C(=O)[O-])=C(C[n+]3ccccc3)CS[C@H]12)c1csc(N)n1)C(=O)O [CEFTAZIDIME]		<0.5	0.5	1					
O=C(O)c1cccc(C(=O)O)n1 [DIPICOLINIC ACID]									3
O=C(O)CN(CCN(CC(=O)O)CC(=O)O)CC(=O)O [EDETIC ACID]									815
C[C@@H](O)[C@H]1C(=O)N2C(C(=O)O)=C(SCCNC=N)C[C@H]12 [IMIPENEM ANHYDROUS]		0.5	1	32	300	7.28	24000	2.8	
C[C@@H](O)[C@H]1C(=O)N2C(C(=O)O)=C(S[C@@H]3CN[C@H](C(=O)N(C)C)C3)[C@H](C)[C@H]12 [MEROPENEM]		<0.125	1	16	280	4.13	15000	1.8	
c1cnc2c(c1)ccc1cccnc12 [PHENANTHROLINE]									7.3
CCN1CCN(C(=O)N[C@@H](C(=O)N[C@@H]2C(=O)N3[C@@H]2SC(C)(C)[C@@H]3C(=O)O)c2ccccc2)C(=O)C1=O [PIPERACILLIN]		1	32	16	375	14.6	39000	4.6	
